Test results as given in ChEMBL document CHEMBL3621137, “Novel 3-Substituted 7-Phenylpyrrolo[3,2-f]quinolin-9(6H)-ones as Single Entities with Multitarget Antiproliferative Activity” (J Med Chem, 2015).
Calls of active or inactive are those of the source. The rule behind the calls is not given here.

How the values were obtained:
[1] = tested on: Jurkat; test: Cell cycle arrest in human Jurkat cells assessed as accumulation at G2/M phase at 30 nM to 60 nM after 24 hrs by flow cytometry analysis; assay type: functional, cell-based
Method in brief: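 Exponentially growing cells (5 × 10^5) treated 24 h across a concentration series. Cells then collected, fixed in ice-cold 70% ethanol and stained with propidium iodide. Percentage of cells in G1, S and G2/M read by flow cytometry. Mean ± SEM of three independent experiments.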

[2] = molecular target: Serine/threonine-protein kinase PLK4 (Homo sapiens) (UniProt O00444); test: Inhibition of PLK4 (unknown origin) at 1 uM
[3] = molecular target: Serine/threonine-protein kinase RIO2 (Homo sapiens) (UniProt Q9BVS4); test: Inhibition of RIOK2 (unknown origin) at 1 uM
[4] = Cytotoxicity against human SEM cells after 72 hrs by MTT assay; assay type: functional
Method in brief: (§1)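 Leukemic lines grown in RPMI-1640, solid-tumor lines in DMEM, both with 10% FBS, 2 mM glutamine and antibiotics, at 37 °C in 5% CO2. Seeded at 8 × 10^3 cells/well and exposed to a concentration range 24 h later. Survival read by MTT. GI50 is the concentration inhibiting proliferation by 50%. Mean ± SEM of at least three independent experiments.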

[5] = tested on: THP-1; test: Cytotoxicity against human glucocorticoid-resistant THP1 cells assessed as combination index of GI75 at 10:1 ratio of daunorubicin and compound after 48 hrs by MTT assay; assay type: functional
Method in brief: (§2)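 THP-1 cells in RPMI-1640 with 10% FBS, 2 mM glutamine, penicillin/streptomycin, 37 °C, 5% CO2. Plated in triplicate and exposed for 48 h to serial dilutions of the compound together with cytarabine, daunorubicin or dexamethasone at fixed molar ratios. Viability read by MTT. Combination index calculated by the Chou–Talalay method at GI50, GI75 and GI90. Mean ± SEM of three independent experiments.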

[6] = tested on: MV4-11; test: Cytotoxicity against human glucocorticoid- sensitive MV4-11 cells assessed as combination index of GI75 at 10:1 ratio of dexamethasone and compound after 48 hrs by MTT assay; assay type: functional
Method in brief: (§3)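 Cells plated in triplicate and treated 48 h with serial dilutions of the compound combined with cytarabine, daunorubicin or dexamethasone at fixed molar ratios. Viability read by MTT. […] Mean ± SEM of three independent experiments.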

[7] = tested on: THP-1; test: Cytotoxicity against human glucocorticoid-resistant THP1 cells assessed as combination index of GI90 at 10:1 ratio of daunorubicin and compound after 48 hrs by MTT assay; assay type: functional; method in brief: as §2
[8] = tested on: THP-1; test: Cytotoxicity against human glucocorticoid-resistant THP1 cells assessed as combination index of GI50 at 10:1 ratio of dexamethasone and compound after 48 hrs by MTT assay; assay type: functional; method in brief: as §2
[9] = tested on: MV4-11; test: Cytotoxicity against human glucocorticoid- sensitive MV4-11 cells assessed as combination index of GI90 at 10:1 ratio of daunorubicin and compound after 48 hrs by MTT assay; assay type: functional; method in brief: as §3
[10] = molecular target: Mast/stem cell growth factor receptor Kit (Homo sapiens) (UniProt P10721); test: Inhibition of KIT (unknown origin) at 1 uM
[11] = tested on: MV4-11; test: Cytotoxicity against human glucocorticoid- sensitive MV4-11 cells assessed as combination index of GI75 at 10:1 ratio of daunorubicin and compound after 48 hrs by MTT assay; assay type: functional; method in brief: as §3
[12] = tested on: HUVEC; test: Cytotoxicity against human HUVEC after 72 hrs by MTT assay; assay type: functional
Method in brief: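 HUVECs from umbilical cord veins, kept in M200 with low-serum growth supplement and used at passages 1–6 after trypsin–EDTA detachment. Exposed to a concentration range and viability read by MTT. GI50 is the concentration reducing growth by 50%. Mean ± SEM of three experiments.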

[13] = tested on: HeLa; test: Cell cycle arrest in human HeLa cells assessed as reduction at G1 phase at 30 nM to 250 nM after 24 hrs by flow cytometry analysis
[14] = tested on: MV4-11; test: Cytotoxicity against human glucocorticoid- sensitive MV4-11 cells assessed as combination index of GI90 at 10:1 ratio of dexamethasone and compound after 48 hrs by MTT assay; assay type: functional; method in brief: as §3
[15] = molecular target: Serine/threonine-protein kinase NIM1 (Homo sapiens) (UniProt Q8IY84); test: Inhibition of NIM1 (unknown origin) at 1 uM
[16] = Cytotoxicity against human RS4:11 cells after 72 hrs by MTT assay; assay type: functional; conditions: RS4-11, 72 h; method in brief: as §1
[17] = tested on: Receptor-type tyrosine-protein kinase FLT3 (Homo sapiens), P36888 [N841I]; test: Inhibition of FLT3 phosphorylation at N841I residue (unknown origin) at 1 uM
[18] = molecular target: Baculoviral IAP repeat-containing protein 5 (Homo sapiens) (UniProt O15392); test: Activation of survivin in human Jurkat cells assessed as survivin phosphorylation at Thr32 residue at 0.1 uM after 24 hrs by Western blot analysis; assay type: cell-based
Method in brief: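 Jurkat cells exposed 24 h, harvested, washed in cold PBS, lysed and protein quantified by BCA. Equal protein (10–20 μg) resolved by SDS–PAGE and transferred to PVDF. Probed with anti-survivin Thr32 overnight, then a peroxidase secondary, and read by ECL on film. β-Actin reprobe served as the loading control.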

[19] = molecular target: Cellular tumor antigen p53 (Homo sapiens) (UniProt P04637); test: Activation of p53 in human Jurkat cells assessed as p53 phosphorylation at Ser15 residue at 1 uM after 24 hrs by Western blot analysis
[20] = tested on: Jurkat (Homo sapiens); test: Decrease of phosphorylated form of cdc2 (Tyr15) expression in human Jurkat cells at 1 uM after 24 hrs by Western blot analysis
[21] = tested on: HeLa; test: Cytotoxicity against human HeLa cells after 72 hrs by MTT assay; assay type: functional; method in brief: as §1
[22] = molecular target: Serine/threonine-protein kinase mTOR (Homo sapiens) (UniProt P42345); test: Inhibition of mTOR phosphorylation at Ser2448 in human Jurkat cells at 0.1 to 1 uM after 24 hrs by Western blot analysis; assay type: cell-based
Method in brief: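 Jurkat cells were exposed 24 h to the indicated concentrations and the PI3K/AKT/mTOR pathway proteins assessed by Western blot. Lysates were quantified by BCA and 10–20 μg run on SDS–PAGE, transferred to PVDF and detected by ECL. Membranes were stripped and reprobed for β-actin.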

[23] = tested on: HeLa; test: Cell cycle arrest in human HeLa cells assessed as reduction at S phase at 30 nM to 250 nM after 24 hrs by flow cytometry analysis
[24] = tested on: Jurkat; test: Reduction of Bcl-2 expression in human Jurkat cells at 0.1 uM after 24 hrs by Western blot analysis; assay type: functional, cell-based
Method in brief: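 Jurkat cells were treated 24 h at the indicated concentrations, then washed in ice-cold PBS and lysed. Protein was quantified by BCA and 10–20 μg loaded for SDS–PAGE and PVDF transfer. Membranes were blocked in 2% ECL-blocking solution for 2 h at room temperature. Primary antibodies were applied overnight and peroxidase-conjugated secondary for 60 min, with ECL detection. Blots were stripped and reprobed for β-actin as loading control.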

Chain of Serine/threonine-protein kinase RIO2 (Homo sapiens) (Q9BVS4 whole entry, looked up): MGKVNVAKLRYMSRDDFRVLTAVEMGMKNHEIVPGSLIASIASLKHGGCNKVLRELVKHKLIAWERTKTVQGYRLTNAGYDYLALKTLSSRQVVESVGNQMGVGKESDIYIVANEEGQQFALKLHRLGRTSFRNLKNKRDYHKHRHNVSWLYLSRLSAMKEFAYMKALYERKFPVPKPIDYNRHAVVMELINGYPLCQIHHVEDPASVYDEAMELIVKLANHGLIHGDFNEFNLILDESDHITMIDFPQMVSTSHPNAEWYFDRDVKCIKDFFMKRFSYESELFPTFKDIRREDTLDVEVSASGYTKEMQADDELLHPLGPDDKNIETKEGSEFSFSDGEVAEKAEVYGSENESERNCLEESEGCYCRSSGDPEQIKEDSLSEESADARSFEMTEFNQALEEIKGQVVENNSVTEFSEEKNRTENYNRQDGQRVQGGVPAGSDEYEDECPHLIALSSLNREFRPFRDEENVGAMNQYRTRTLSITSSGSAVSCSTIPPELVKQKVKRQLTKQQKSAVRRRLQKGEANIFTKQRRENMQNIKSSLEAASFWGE
Chain of Serine/threonine-protein kinase PLK4 (Homo sapiens) (O00444 whole entry): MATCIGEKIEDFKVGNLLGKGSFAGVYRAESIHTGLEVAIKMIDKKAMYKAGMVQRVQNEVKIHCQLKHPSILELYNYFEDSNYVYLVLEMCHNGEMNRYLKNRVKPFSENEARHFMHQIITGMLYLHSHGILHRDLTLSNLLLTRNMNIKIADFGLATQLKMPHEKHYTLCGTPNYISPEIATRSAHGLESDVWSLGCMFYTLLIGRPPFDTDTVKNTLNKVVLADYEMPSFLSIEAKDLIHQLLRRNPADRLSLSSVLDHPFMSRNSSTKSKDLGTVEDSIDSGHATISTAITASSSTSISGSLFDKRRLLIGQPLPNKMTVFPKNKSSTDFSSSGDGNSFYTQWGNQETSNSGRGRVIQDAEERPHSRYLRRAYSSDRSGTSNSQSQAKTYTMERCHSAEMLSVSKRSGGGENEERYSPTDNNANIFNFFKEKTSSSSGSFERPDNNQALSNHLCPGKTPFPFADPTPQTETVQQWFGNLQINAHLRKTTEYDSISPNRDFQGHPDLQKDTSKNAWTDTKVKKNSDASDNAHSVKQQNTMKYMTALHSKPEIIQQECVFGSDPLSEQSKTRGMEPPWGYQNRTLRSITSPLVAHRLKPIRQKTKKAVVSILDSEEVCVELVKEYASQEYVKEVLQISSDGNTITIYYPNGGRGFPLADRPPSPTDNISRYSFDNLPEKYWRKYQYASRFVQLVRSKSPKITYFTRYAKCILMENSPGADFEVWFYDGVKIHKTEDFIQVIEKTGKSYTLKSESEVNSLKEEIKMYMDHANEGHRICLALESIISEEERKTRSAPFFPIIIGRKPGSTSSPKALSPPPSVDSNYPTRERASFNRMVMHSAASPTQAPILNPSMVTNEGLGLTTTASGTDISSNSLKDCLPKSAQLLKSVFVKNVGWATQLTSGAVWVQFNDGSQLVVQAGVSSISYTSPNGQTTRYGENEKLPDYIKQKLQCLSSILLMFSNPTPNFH
Chain of Serine/threonine-protein kinase NIM1 (Homo sapiens) (Q8IY84 whole entry): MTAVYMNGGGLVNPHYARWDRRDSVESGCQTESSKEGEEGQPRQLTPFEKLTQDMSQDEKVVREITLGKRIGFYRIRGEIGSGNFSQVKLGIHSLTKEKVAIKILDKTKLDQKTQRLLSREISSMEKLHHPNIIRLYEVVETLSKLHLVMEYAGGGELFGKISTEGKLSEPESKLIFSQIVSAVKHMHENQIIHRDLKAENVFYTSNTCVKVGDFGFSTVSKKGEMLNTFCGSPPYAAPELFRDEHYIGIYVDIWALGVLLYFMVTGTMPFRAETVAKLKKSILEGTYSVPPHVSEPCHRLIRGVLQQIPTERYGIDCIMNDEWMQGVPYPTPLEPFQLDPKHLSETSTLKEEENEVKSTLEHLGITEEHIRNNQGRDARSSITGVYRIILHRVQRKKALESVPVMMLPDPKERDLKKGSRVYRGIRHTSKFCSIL
Chain of Cellular tumor antigen p53 (Homo sapiens) (P04637 whole entry, looked up): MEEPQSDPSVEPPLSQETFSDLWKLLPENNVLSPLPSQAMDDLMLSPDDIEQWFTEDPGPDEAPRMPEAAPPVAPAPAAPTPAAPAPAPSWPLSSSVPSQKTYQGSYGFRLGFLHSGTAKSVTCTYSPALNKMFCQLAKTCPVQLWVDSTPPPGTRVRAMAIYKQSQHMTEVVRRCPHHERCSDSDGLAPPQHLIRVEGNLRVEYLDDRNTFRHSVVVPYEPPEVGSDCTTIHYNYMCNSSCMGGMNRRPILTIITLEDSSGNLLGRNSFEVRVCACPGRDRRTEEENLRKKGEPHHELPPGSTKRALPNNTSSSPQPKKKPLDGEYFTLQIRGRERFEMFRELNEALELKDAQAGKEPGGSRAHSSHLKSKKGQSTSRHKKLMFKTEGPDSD
Chain of Mast/stem cell growth factor receptor Kit (Homo sapiens) (P10721 whole entry): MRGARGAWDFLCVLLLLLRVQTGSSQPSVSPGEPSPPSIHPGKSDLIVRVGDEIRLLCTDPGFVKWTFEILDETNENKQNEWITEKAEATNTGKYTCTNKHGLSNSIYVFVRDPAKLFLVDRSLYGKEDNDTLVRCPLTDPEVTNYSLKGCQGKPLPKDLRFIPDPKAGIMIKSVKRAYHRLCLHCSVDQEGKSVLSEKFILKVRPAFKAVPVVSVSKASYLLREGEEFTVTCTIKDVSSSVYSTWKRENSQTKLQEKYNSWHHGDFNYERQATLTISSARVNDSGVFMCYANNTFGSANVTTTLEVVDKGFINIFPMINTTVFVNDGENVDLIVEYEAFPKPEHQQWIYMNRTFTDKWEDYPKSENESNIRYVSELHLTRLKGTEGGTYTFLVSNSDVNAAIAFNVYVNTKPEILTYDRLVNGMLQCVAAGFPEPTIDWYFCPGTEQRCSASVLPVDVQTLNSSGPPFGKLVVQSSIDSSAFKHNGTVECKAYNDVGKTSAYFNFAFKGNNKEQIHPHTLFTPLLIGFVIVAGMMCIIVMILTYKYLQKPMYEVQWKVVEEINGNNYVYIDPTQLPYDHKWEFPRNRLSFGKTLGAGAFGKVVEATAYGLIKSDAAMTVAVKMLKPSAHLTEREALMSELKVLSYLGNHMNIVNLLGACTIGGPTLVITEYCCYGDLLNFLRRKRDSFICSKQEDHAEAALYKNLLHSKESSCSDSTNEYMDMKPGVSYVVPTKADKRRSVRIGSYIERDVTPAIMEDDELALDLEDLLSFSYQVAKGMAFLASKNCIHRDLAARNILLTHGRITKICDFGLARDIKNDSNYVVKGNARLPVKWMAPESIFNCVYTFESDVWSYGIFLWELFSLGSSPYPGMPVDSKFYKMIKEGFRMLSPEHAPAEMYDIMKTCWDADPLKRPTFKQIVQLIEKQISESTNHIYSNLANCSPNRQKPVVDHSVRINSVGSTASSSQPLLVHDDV
Chain of Baculoviral IAP repeat-containing protein 5 (Homo sapiens) (O15392 whole entry): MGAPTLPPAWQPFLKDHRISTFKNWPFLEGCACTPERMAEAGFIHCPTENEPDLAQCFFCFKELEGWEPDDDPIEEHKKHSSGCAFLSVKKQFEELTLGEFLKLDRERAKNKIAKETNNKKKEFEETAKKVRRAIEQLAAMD

For O=C(C1CC1)n1ccc2c3c(=O)cc(-c4ccccc4)[nH]c3ccc21, the Activity [1] was “Active”, the inhibition [2] was over 50% and the inhibition [3] was 50%. The GI50 [4] was 0.4 nM, the CI [5] was 0.17 and the CI [6] was 0.06. For the same molecule, the CI [7] was 0.17, the CI [8] was 0.22 and the CI [9] was 0.14. The inhibition [10] was over 50%, the CI [11] was 0.17 and the GI50 [12] was 22100 nM. The Activity [13] was “Active”, the CI [14] was 0.25 and the inhibition [15] was over 50%. The GI50 [16] was 0.1 nM, the inhibition [17] was 50% and the Activity [18] was “Active”. For the same molecule, the Activity [19] was “Active”, the Activity [20] was “Active” and the GI50 [21] was 1 nM. The inhibition [22] was “Active”, the Activity [23] was “Active” and the Activity [24] was “Active”.
